Assay results as given in ChEMBL document CHEMBL3244011, “(Aryloxy)[p-(aryloxy)phenyl]- and (aryloxy)[p-(arylthio)phenyl]acetic acids and esters as hypolipidemic agents” (1979).

Columns and labels:
Format in all cases: functional
Set-up in all cases: scale not given: the % may be the effect or the level left
[1] = tested on: Rattus norvegicus; experiment: Hypolipidemic activity in COBBS-CD rat assessed as reduction in serum triglyceride level at 0.1% administered with chow diet after 5 days relative to control
In short: (§1)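 The compound was given in ground chow at 0.1, 0.03 or 0.01% w/w (about 100, 30 and 10 mg/kg) to male COBBS-CD rats (n=4; solvent-chow controls n=8) for 5 days ad libitum. Rats were killed by decapitation and blood collected. Serum triglycerides were assayed by an automated method and compared with controls; ± values are SD.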

[2] = tested on: Rattus norvegicus; experiment: Hypolipidemic activity in COBBS-CD rat assessed as reduction in serum sterol level at 0.03% administered with chow diet after 5 days relative to control
In short: (§2)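 Male COBBS-CD rats, four per treated group and eight per control group. The compound was mixed into ground rat chow at 0.1, 0.03 or 0.01% w/w (about 100, 30 and 10 mg/kg). Control chow received only the mixing solvent (methanol-chloroform 1:3 v/v). Food and water were ad libitum for 5 days, then rats were decapitated and blood collected. Serum sterols were measured by an automated method and expressed relative to controls; ± values are SD.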

[3] = tested on: Rattus norvegicus; experiment: Hypolipidemic activity in COBBS-CD rat assessed as reduction in serum triglyceride level at 0.01% administered with chow diet after 5 days relative to control; in short: as §1
[4] = tested on: Rattus norvegicus; experiment: Hypolipidemic activity in COBBS-CD rat assessed as reduction in serum sterol level at 0.01% administered with chow diet after 5 days relative to control; in short: as §2
[5] = tested on: Rattus norvegicus; experiment: Hypolipidemic activity in COBBS-CD rat assessed as reduction in serum triglyceride level at 0.03% administered with chow diet after 5 days relative to control; in short: as §1
[6] = tested on: Rattus norvegicus; experiment: Hypolipidemic activity in COBBS-CD rat assessed as reduction in serum sterol level at 0.1% administered with chow diet after 5 days relative to control; in short: as §2

SMILES | Activity [1] [%] | Activity [2] [%] | Activity [3] [%] | Activity [4] [%] | Activity [5] [%] | Activity [6] [%]
COC(=O)C(Oc1ccc(C2CCCCC2)cc1)c1ccc(Sc2ccc(Cl)cc2)cc1 (stereo not drawn) | 45 | 15 | 33 | 14 | 44 | 19
COC(=O)C(Oc1cccc(C(F)(F)F)c1)c1ccc(Oc2ccc(C(C)(C)C)cc2)cc1 (stereo not drawn) | 19 | -4 | -12 | -5 | -18 | 13
O=C(O)C(Oc1cccc(C(F)(F)F)c1)c1ccc(Cl)cc1 (stereo not drawn) [METAGLIDASEN] | 49 | 14 | 14 | 25 | 10 | 26
COC(=O)C(Oc1ccc(C(C)(C)C)cc1)c1ccc(Sc2ccc(Cl)cc2)cc1 (stereo not drawn) | 59 | 27 | 45 | 10 | 56 | 12
COC(=O)C(Oc1ccc(C2CCCCC2)cc1)c1ccc(Oc2ccc(Cl)cc2)cc1 (stereo not drawn) | 66 | 21 | 37 | 20 | 47 | 51
COC(=O)C(Oc1ccc(C23CC4CC(CC(C4)C2)C3)cc1)c1ccc(Oc2ccc(Cl)cc2)cc1 (stereo not drawn) | 17 | 16 | 11 | 14 | 29 | 3
COC(=O)C(Oc1ccc(Cl)cc1)c1ccc(Sc2ccccc2)cc1 (stereo not drawn) | 30 | 6 | 41 | 6 | 47 | 6
COC(=O)C(Oc1ccc(C(C)(C)C)cc1)c1ccc(Oc2ccc([N+](=O)[O-])cc2)cc1 (stereo not drawn) | 51 | -4 | 34 | -3 | 40 | 10
COC(=O)C(C)(Oc1ccc(Cl)cc1)c1ccc(Oc2ccc(Cl)cc2)cc1 (stereo not drawn) | 63 | 14 | 39 | 9 | 44 | 39
COC(=O)C(Oc1cccc(-c2ccccc2)c1)c1ccc(Oc2ccc(Cl)cc2)cc1 (stereo not drawn) | 66 | 21 | 38 | 8 | 45 | 28
COC(=O)C(Oc1ccc2ccc(=O)oc2c1)c1ccc(Oc2ccc(Cl)cc2)cc1 (stereo not drawn) | -16 | 7 | 4 | -5 | -23 | -4
COC(=O)C(Oc1ccc(Cl)c2ccccc12)c1ccc(Oc2ccc(Cl)cc2)cc1 (stereo not drawn) | 32 | -3 | -15 | -18 | -8 | 11
COC(=O)C(Oc1ccc(Cl)cc1)c1ccc(Oc2ccc(Cl)cc2)cc1 (stereo not drawn) | 56 | 23 | 39 | 16 | 48 | 33
COC(=O)C(Oc1ccc(Cl)cc1)c1ccc([S+]([O-])c2ccc(Cl)cc2)cc1 (stereo not drawn) | 55 | 11 | 12 | 15 | 35 | 31
COC(=O)C(Oc1ccc2ccccc2c1)c1ccc(Oc2ccc(Cl)cc2)cc1 (stereo not drawn) | 55 | 15 | 32 | 10 | 44 | 32
CCOP(=O)(OCC)C(Oc1ccc(Cl)cc1)(C(=O)OC)c1ccc(Oc2ccc(Cl)cc2)cc1 (stereo not drawn) | 60 | 27 | 18 | 23 | 44 | 43
COC(=O)C(Oc1cc(Cl)cc(Cl)c1)c1ccc(Oc2ccc(Cl)cc2)cc1 (stereo not drawn) | 47 | 10 | -44 | -11 | 6 | 26
O=C(OCC(O)CO)C(Oc1ccc(Cl)cc1)c1ccc(Oc2ccc(Cl)cc2)cc1 (stereo not drawn) | 63 | 27 | 24 | 13 | 53 | 39
